# Data reported in ChEMBL document CHEMBL5058577, “EUbOPEN Chemogenomics Library 2 (Multiplex)” (2022).
# Tested on: HEK-293T
# Assay: Multiplex assay against HEK293T
# Assay type: toxicity, cell-based
# Conditions: human
# Summary of the method: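 Live cells were stained at seeding with Hoechst33342, BioTracker Green Microtubule Cytoskeleton Dye, MitoTracker Red and Annexin V Alexa Fluor 680, then imaged on a CQ1 microscope at 37°C and 5% CO2 after compound addition. CellPathfinder machine-learning gating split cells into Hoechst high-intensity objects or normal cells. Normal cells were split into healthy, pyknosed or fragmented nuclei, and pyknosed cells into mitotic or apoptotic. Tubulin, mitochondrial-mass and membrane-permeability phenotypes are per cents of healthy-nucleus cells.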
# [1] = 12 h, 1 µM, compound concentration 1 uM, replicate 1
# [2] = 12 h, 1 µM, compound concentration 1 uM, replicate 2
# [3] = 12 h, 10 µM, compound concentration 10 uM, replicate 1
# [4] = 12 h, 10 µM, compound concentration 10 uM, replicate 2
# [5] = 24 h, 1 µM, compound concentration 1 uM, replicate 1
# [6] = 24 h, 1 µM, compound concentration 1 uM, replicate 2
# [7] = 24 h, 10 µM, compound concentration 10 uM, replicate 1
# [8] = 24 h, 10 µM, compound concentration 10 uM, replicate 2
# [9] = 48 h, 1 µM, compound concentration 1 uM, replicate 1
# [10] = 48 h, 1 µM, compound concentration 1 uM, replicate 2
# [11] = 48 h, 10 µM, compound concentration 10 uM, replicate 1
# [12] = 48 h, 10 µM, compound concentration 10 uM, replicate 2
structure (smiles),measurement,setting,value
Cl.NCCc1ccc(O)c(O)c1 [DOPAMINE HYDROCHLORIDE],Population Apoptotic (%),[1],31%
same,Population Fragmented Nuclei (%),[1],6%
same,Population Healthy Nuclei (%),[1],77%
same,Population Hoechst High Intensity Objects (%),[1],10%
same,Population Membrane Permeable-Phenotype (%),[1],0%
same,Population Mitochondria Different-Phenotype (%),[1],54%
same,Population Mitotic Cells (%),[1],68%
same,Population Normal (%),[1],89%
same,Population Pyknosed Nuclei (%),[1],16%
same,Population Tubulin-Different-Phenotype (%),[1],36%
same,Total Cell Count,[1],324
same,Population Apoptotic (%),[2],54%
same,Population Fragmented Nuclei (%),[2],7%
same,Population Healthy Nuclei (%),[2],78%
same,Population Hoechst High Intensity Objects (%),[2],6%
same,Population Mitochondria Different-Phenotype (%),[2],58%
same,Population Mitotic Cells (%),[2],46%
same,Population Normal (%),[2],93%
same,Population Pyknosed Nuclei (%),[2],14%
same,Population Tubulin-Different-Phenotype (%),[2],18%
same,Total Cell Count,[2],372
same,Population Apoptotic (%),[3],46%
same,Population Fragmented Nuclei (%),[3],5%
same,Population Healthy Nuclei (%),[3],77%
same,Population Hoechst High Intensity Objects (%),[3],6%
same,Population Membrane Permeable-Phenotype (%),[3],0%
same,Population Mitochondria Different-Phenotype (%),[3],57%
same,Population Mitotic Cells (%),[3],53%
same,Population Normal (%),[3],93%
same,Population Pyknosed Nuclei (%),[3],17%
same,Population Tubulin-Different-Phenotype (%),[3],43%
same,Total Cell Count,[3],344
same,Population Apoptotic (%),[4],37%
same,Population Healthy Nuclei (%),[4],83%
same,Population Hoechst High Intensity Objects (%),[4],5%
same,Population Mitochondria Different-Phenotype (%),[4],51%
same,Population Mitotic Cells (%),[4],62%
same,Population Normal (%),[4],94%
same,Population Pyknosed Nuclei (%),[4],11%
same,Population Tubulin-Different-Phenotype (%),[4],23%
same,Total Cell Count,[4],413
same,Population Apoptotic (%),[5],44%
same,Population Fragmented Nuclei (%),[5],9%
same,Population Healthy Nuclei (%),[5],76%
same,Population Hoechst High Intensity Objects (%),[5],4%
same,Population Membrane Permeable-Phenotype (%),[5],1%
same,Population Mitochondria Different-Phenotype (%),[5],40%
same,Population Mitotic Cells (%),[5],55%
same,Population Normal (%),[5],95%
same,Population Pyknosed Nuclei (%),[5],13%
same,Population Tubulin-Different-Phenotype (%),[5],19%
same,Total Cell Count,[5],451
same,Population Apoptotic (%),[6],20%
same,Population Fragmented Nuclei (%),[6],8%
same,Population Healthy Nuclei (%),[6],85%
same,Population Hoechst High Intensity Objects (%),[6],5%
same,Population Membrane Permeable-Phenotype (%),[6],0%
same,Population Mitochondria Different-Phenotype (%),[6],46%
same,Population Mitotic Cells (%),[6],79%
same,Population Normal (%),[6],94%
same,Population Pyknosed Nuclei (%),[6],5%
same,Population Tubulin-Different-Phenotype (%),[6],11%
same,Total Cell Count,[6],478
same,Population Apoptotic (%),[7],39%
same,Population Fragmented Nuclei (%),[7],7%
same,Population Healthy Nuclei (%),[7],79%
same,Population Hoechst High Intensity Objects (%),[7],5%
same,Population Membrane Permeable-Phenotype (%),[7],0%
same,Population Mitochondria Different-Phenotype (%),[7],36%
same,Population Mitotic Cells (%),[7],60%
same,Population Normal (%),[7],94%
same,Population Pyknosed Nuclei (%),[7],12%
same,Population Tubulin-Different-Phenotype (%),[7],23%
same,Total Cell Count,[7],393
same,Population Apoptotic (%),[8],38%
same,Population Fragmented Nuclei (%),[8],9%
same,Population Healthy Nuclei (%),[8],83%
same,Population Mitochondria Different-Phenotype (%),[8],40%
same,Population Mitotic Cells (%),[8],61%
same,Population Pyknosed Nuclei (%),[8],7%
same,Population Tubulin-Different-Phenotype (%),[8],15%
same,Total Cell Count,[8],533
same,Population Apoptotic (%),[9],19%
same,Population Fragmented Nuclei (%),[9],14%
same,Population Healthy Nuclei (%),[9],78%
same,Population Hoechst High Intensity Objects (%),[9],4%
same,Population Membrane Permeable-Phenotype (%),[9],1%
same,Population Mitochondria Different-Phenotype (%),[9],23%
same,Population Mitotic Cells (%),[9],80%
same,Population Normal (%),[9],95%
same,Population Pyknosed Nuclei (%),[9],7%
same,Population Tubulin-Different-Phenotype (%),[9],14%
same,Total Cell Count,[9],785
same,Population Apoptotic (%),[10],23%
same,Population Fragmented Nuclei (%),[10],10%
same,Population Healthy Nuclei (%),[10],81%
same,Population Membrane Permeable-Phenotype (%),[10],0%
same,Population Mitochondria Different-Phenotype (%),[10],20%
same,Population Mitotic Cells (%),[10],76%
same,Population Tubulin-Different-Phenotype (%),[10],7%
same,Total Cell Count,[10],638
same,Population Apoptotic (%),[11],30%
same,Population Fragmented Nuclei (%),[11],14%
same,Population Healthy Nuclei (%),[11],79%
same,Population Hoechst High Intensity Objects (%),[11],3%
same,Population Membrane Permeable-Phenotype (%),[11],0%
same,Population Mitochondria Different-Phenotype (%),[11],24%
same,Population Mitotic Cells (%),[11],70%
same,Population Normal (%),[11],96%
same,Population Pyknosed Nuclei (%),[11],6%
same,Population Tubulin-Different-Phenotype (%),[11],13%
same,Total Cell Count,[11],660
same,Population Apoptotic (%),[12],17%
same,Population Fragmented Nuclei (%),[12],12%
same,Population Healthy Nuclei (%),[12],83%
same,Population Hoechst High Intensity Objects (%),[12],1%
same,Population Mitochondria Different-Phenotype (%),[12],17%
same,Population Mitotic Cells (%),[12],82%
same,Population Normal (%),[12],98%
same,Population Pyknosed Nuclei (%),[12],4%
same,Population Tubulin-Different-Phenotype (%),[12],7%
same,Total Cell Count,[12],859
